{"data": "Results pooled from the literature", "read-out": "enzyme activity", "mode": "inhibitor", "INSR phosphorylated": "Insulin receptor, phosphorylated (INSR, Homo sapiens, UniProt P06213)", "INSR": "Insulin receptor (INSR, Homo sapiens, UniProt P06213)"}
{"SMILES": "Cc1cnc(NC2CCOCC2)nc1-n1cnc(C(=O)NC(CN)c2cc(F)cc(Cl)c2)c1 (stereo not drawn)", "target": "INSR phosphorylated", "technique": "radiometric", "tested at": "1 µM", "remaining activity [%]": 104}
{"SMILES": "CC(C)(O)[C@H]1CC[C@H](Nc2ccc3ncc(-c4cccc(C(F)(F)F)c4)n3n2)CC1", "target": "INSR", "tested at": "1 µM", "remaining activity [%]": 102}
{"SMILES": "CCCOc1ccc(OC)c(F)c1C(=O)c1ccc(C(=O)N[C@@H]2CNC[C@H]2NC(=O)c2ccc3[nH]ncc3c2)cc1", "target": "INSR phosphorylated", "tested at": "10 µM", "remaining activity [%]": 98}
{"SMILES": "Cc1sc(C(=O)NC2COC2)cc1-n1cc(NC(=O)Nc2c(F)cccc2Cl)cn1", "target": "INSR", "tested at": "10 µM", "remaining activity [%]": 85.5}
{"SMILES": "CC(C)(C)c1nc(-c2cccc(NS(=O)(=O)c3c(F)cccc3F)c2F)c(-c2ccnc(N)n2)s1", "target": "INSR", "technique": "radiometric", "tested at": "1 µM", "remaining activity [%]": 108}
{"SMILES": "CC(C)(C)C(=O)c1sc(NC2CCCCC2)nc1N", "target": "INSR", "tested at": "10 µM", "remaining activity [%]": 93}
{"SMILES": "Cc1ccc(NC(=O)c2ccc(C)c(C(F)(F)F)c2)cc1C#Cc1nn(C2CCC(O)CC2)c2ncnc(N)c12 (stereo not drawn)", "target": "INSR phosphorylated", "tested at": "10 µM", "remaining activity [%]": 89}
{"SMILES": "COc1cc(Cl)c(C(=O)N[C@@H](CN[C@H]2CC[C@@H](N)CC2)Cc2ccc(C#N)cc2)cc1-c1ccc(CN[C@H](C)c2ccc(C)cc2)o1", "target": "INSR phosphorylated", "tested at": "1 µM", "remaining activity [%]": 100}
{"SMILES": "COc1cc(Nc2cnc(C#N)c(O[C@H](C)CN(C)C)n2)ncc1-c1cnn(C)c1", "target": "INSR", "technique": "radiometric", "tested at": "10 µM", "remaining activity [%]": 84}
{"SMILES": "CCN(CC)c1ccc(C2=NNC(=O)CC2C)cc1[N+](=O)[O-] (stereo not drawn)", "target": "INSR phosphorylated", "tested at": "10 µM", "remaining activity [%]": 95}
{"SMILES": "FC(F)c1nc2ccccc2n1-c1nc(N2CCOCC2)nc(N2CCOCC2)n1", "target": "INSR", "tested at": "10 µM", "remaining activity [%]": 104}
{"SMILES": "Cc1[nH]c(/C=C2\\C(=O)Nc3ccc(F)cc32)c(C)c1C(=O)N[C@H]1CCN(C(=O)N(C)C)C1", "target": "INSR", "tested at": "0.1 µM", "remaining activity [%]": 132}
